Experimental data from ChEMBL document CHEMBL1134691, “3-Phenyl-5-acyloxymethyl-2H,5H-furan-2-ones: synthesis and biological activity of a novel group of potential antifungal drugs” (2001).
Converted amounts (≈) assume the structure as drawn.

Experiments:
[1] = system: Candida parapsilosis; assay: Inhibition of Candida parapsilosis ATCC 22019 growth for 48 hours in vitro.; type: functional; details: Lodderomyces parapsilosis, ATCC 22019, 48 h; read-out: MIC
Summary of the method: (§1)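 NCCLS M27-A broth microdilution in RPMI 1640 with L-glutamine and 0.165 M MOPS, pH 7.0. Isolates kept on Sabouraud dextrose agar. Inoculum 5 × 10^3 cfu/mL final. Compounds were diluted in DMSO (≤2% final) and tested in 2-fold dilutions of 1000–0.24 µmol/L. Incubation at 35 °C, OD540 read at 24 and 48 h. MIC = 80% growth inhibition versus control; assays run twice in duplicate.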

[2] = system: Trichosporon beigelii; assay: Inhibition of Trichosporon beigelli 1188 for 48 hours in vitro.; type: functional; details: Trichosporon beigelii, 48 h; read-out: MIC
Summary of the method: (§2)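 Microdilution following NCCLS M27-A. Medium: RPMI 1640 with L-glutamine, 0.165 M MOPS, pH 7.0. Final inoculum 5 × 10^3 cfu/mL. Compounds dissolved in DMSO, final ≤2%, serially halved from 1000 to 0.24 µmol/L. Incubated at 35 °C and read at 24 and 48 h. MIC defined as 80% inhibition of control growth; run twice in duplicate.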

[3] = system: Clavispora lusitaniae; assay: Inhibition of Candida lusitaniae 2446/I growth for 48 hours in vitro.; type: functional; details: Clavispora lusitaniae, 48 h; read-out: MIC; summary of the method: as §1
[4] = system: Lichtheimia corymbifera; assay: In vitro inhibition of Absidia corymbifera 272 growth for 24 hours.; type: functional; details: Lichtheimia corymbifera, 24 h; read-out: MIC
Summary of the method: (§3)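 Filamentous isolates tested by microdilution per NCCLS M27-A in RPMI 1640 plus L-glutamine, buffered with 0.165 M MOPS to pH 7.0. Final inoculum 5 × 10^3 cfu/mL. Compounds in DMSO (final ≤2%), 2-fold series over 1000–0.24 µmol/L. Plates held at 35 °C and read visually after 24 and 48 h. MIC taken as 80% inhibition of control growth; determined twice in duplicate.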

[5] = system: Candida tropicalis; assay: Inhibition of Candida tropicalis 156 growth for 48 hours in vitro.; type: functional; details: Candida tropicalis, 48 h; read-out: MIC; summary of the method: as §1
[6] = system: Candida albicans; assay: Inhibition of Candida albicans ATCC 44859 growth for 48 hours in vitro.; type: functional; details: Candida albicans, ATCC 44859, 48 h; read-out: MIC; summary of the method: as §1
[7] = system: Pichia kudriavzevii; assay: Inhibition of Candida krusei E28 growth for 24 hours in vitro.; type: functional; details: Pichia kudriavzevii, 24 h; read-out: MIC; summary of the method: as §1
[8] = Inhibition of Trichophyton mentagrophytes 445 growth for 120 hours in vitro.; type: functional, Arthroderma benhamiae; details: Trichophyton benhamiae, 120 h; read-out: MIC
Summary of the method: (§4)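 Dermatophyte grown in MOPS-buffered (0.165 M, pH 7.0) RPMI 1640 containing L-glutamine, in an M27-A microdilution format. Inoculum 5 × 10^3 cfu/mL final. Compounds from DMSO stocks (≤2% final), 2-fold dilutions 1000–0.24 µmol/L. Incubated at 35 °C, growth judged visually at 72 and 120 h. MIC endpoint is 80% inhibition relative to control; measured twice in duplicate.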

[9] = system: Aspergillus fumigatus; assay: Inhibition of Aspergillus fumigatus 231 growth for 48 hours in vitro.; type: functional; details: Aspergillus fumigatus, 48 h; read-out: MIC; summary of the method: as §3
[10] = system: Candida tropicalis; assay: Inhibition of Candida tropicalis 156 growth for 24 hours in vitro.; type: functional; details: Candida tropicalis, 24 h; read-out: MIC; summary of the method: as §1
[11] = system: Candida parapsilosis; assay: Inhibition of Candida parapsilosis ATCC 22019 growth for 24 hours in vitro.; type: functional; details: Lodderomyces parapsilosis, ATCC 22019, 24 h; read-out: MIC; summary of the method: as §1
[12] = system: Nakaseomyces glabratus; assay: Inhibition of Candida glabrata 20/I growth for 48 hours in vitro.; type: functional; details: Nakaseomyces glabratus, 48 h; read-out: MIC; summary of the method: as §1
[13] = system: Nakaseomyces glabratus; assay: Inhibition of Candida glabrata 20/I growth for 24 hours in vitro.; type: functional; details: Nakaseomyces glabratus, 24 h; read-out: MIC; summary of the method: as §1
[14] = system: Pichia kudriavzevii; assay: Inhibition of Candida krusei ATCC 6258 growth for 48 hours in vitro.; type: functional; details: Pichia kudriavzevii, ATCC 6258, 48 h; read-out: MIC; summary of the method: as §1
[15] = Inhibition of Trichophyton mentagrophytes 445 growth for 72 hours in vitro.; type: functional, Arthroderma benhamiae; details: Trichophyton benhamiae, 72 h; read-out: MIC; summary of the method: as §4
[16] = system: Lichtheimia corymbifera; assay: In vitro inhibition of Absidia corymbifera 272 growth for 48 hours.; type: functional; details: Lichtheimia corymbifera, 48 h; read-out: MIC; summary of the method: as §3
[17] = system: Clavispora lusitaniae; assay: Inhibition of Candida lusitaniae 2446/I growth for 24 hours in vitro.; type: functional; details: Clavispora lusitaniae, 24 h; read-out: MIC; summary of the method: as §1
[18] = system: Candida albicans; assay: Inhibition of Candida albicans ATCC 90028 for 24 hours in vitro.; type: functional; details: Candida albicans, ATCC 90028, 24 h; read-out: MIC; summary of the method: as §1
[19] = system: Pichia kudriavzevii; assay: Inhibition of Candida krusei ATCC 6258 growth for 24 hours in vitro.; type: functional; details: Pichia kudriavzevii, ATCC 6258, 24 h; read-out: MIC; summary of the method: as §1
[20] = system: Trichosporon beigelii; assay: Inhibition of Trichosporon beigelli 1188 for 24 hours in vitro.; type: functional; details: Trichosporon beigelii, 24 h; read-out: MIC; summary of the method: as §2
[21] = system: Candida albicans; assay: Inhibition of Candida albicans ATCC 44859 growth for 24 hours in vitro.; type: functional; details: Candida albicans, ATCC 44859, 24 h; read-out: MIC; summary of the method: as §1
[22] = system: Candida albicans; assay: Inhibition of Candida albicans ATCC 90028 for 48 hours in vitro.; type: functional; details: Candida albicans, ATCC 90028, 48 h; read-out: MIC; summary of the method: as §1
[23] = system: Pichia kudriavzevii; assay: Inhibition of Candida krusei E28 growth for 48 hours in vitro.; type: functional; details: Pichia kudriavzevii, 48 h; read-out: MIC; summary of the method: as §1
[24] = system: Aspergillus fumigatus; assay: Inhibition of Aspergillus fumigatus 231 growth for 24 hours in vitro.; type: functional; details: Aspergillus fumigatus, 24 h; read-out: MIC; summary of the method: as §3

Row | MIC [1] | MIC [2] | MIC [3] | MIC [4] | MIC [5] | MIC [6] | MIC [7] | MIC [8] | MIC [9] | MIC [10] | MIC [11] | MIC [12] | MIC [13] | MIC [14] | MIC [15] | MIC [16] | MIC [17] | MIC [18] | MIC [19] | MIC [20] | Structure (SMILES) | also measured
1 | 15.6 µM (≈ 4.83 µg/mL) | 15.6 µM (≈ 4.83 µg/mL) | 7.81 µM (≈ 2.41 µg/mL) | 7.81 µM (≈ 2.41 µg/mL) | 15.6 µM (≈ 4.83 µg/mL) | 3.91 µM (≈ 1.21 µg/mL) | 7.81 µM (≈ 2.41 µg/mL) | 1.95 µM (≈ 0.602 µg/mL) | 3.91 µM (≈ 1.21 µg/mL) | 7.81 µM (≈ 2.41 µg/mL) | 7.81 µM (≈ 2.41 µg/mL) | < 0.98 µM | < 0.98 µM | 7.81 µM (≈ 2.41 µg/mL) | 1.95 µM (≈ 0.602 µg/mL) | 15.6 µM (≈ 4.83 µg/mL) | 3.91 µM (≈ 1.21 µg/mL) | 3.91 µM (≈ 1.21 µg/mL) | 7.81 µM (≈ 2.41 µg/mL) | 3.91 µM (≈ 1.21 µg/mL) | CC(C)(C)C(=O)OCC1C=C(c2cccc(Cl)c2)C(=O)O1 (stereo not drawn) | MIC [21]: < 0.98 µM; MIC [22]: 7.81 µM (≈ 2.41 µg/mL); MIC [23]: 15.6 µM (≈ 4.83 µg/mL); MIC [24]: < 0.98 µM
2 | 15.6 µM (≈ 6.37 µg/mL) | 15.6 µM (≈ 6.37 µg/mL) | 7.81 µM (≈ 3.18 µg/mL) | 7.81 µM (≈ 3.18 µg/mL) | 15.6 µM (≈ 6.37 µg/mL) | 3.91 µM (≈ 1.59 µg/mL) | 7.81 µM (≈ 3.18 µg/mL) | 3.91 µM (≈ 1.59 µg/mL) | 3.91 µM (≈ 1.59 µg/mL) | 7.81 µM (≈ 3.18 µg/mL) | 7.81 µM (≈ 3.18 µg/mL) | 1.95 µM (≈ 0.795 µg/mL) | 1.95 µM (≈ 0.795 µg/mL) | 15.6 µM (≈ 6.37 µg/mL) | 1.95 µM (≈ 0.795 µg/mL) | 15.6 µM (≈ 6.37 µg/mL) | 3.91 µM (≈ 1.59 µg/mL) | 3.91 µM (≈ 1.59 µg/mL) | 7.81 µM (≈ 3.18 µg/mL) | 3.91 µM (≈ 1.59 µg/mL) | O=C1OC(COC(=O)c2ccc(Cl)cc2)C=C1c1ccc(Br)cc1 (stereo not drawn) | MIC [21]: 1.95 µM (≈ 0.795 µg/mL); MIC [22]: 7.81 µM (≈ 3.18 µg/mL); MIC [23]: 15.6 µM (≈ 6.37 µg/mL); MIC [24]: 0.98 µM (≈ 0.399 µg/mL)
